Reference: article PMC6593619 (Clinical Pharmacology and Therapeutics, 2019)
Where two headings read alike, the source gives them in different places.

Columns and labels:
[1] = format: in vivo, human; settings: for Relative difference in Cmax C vs. A (95% CI): esomeprazole 3 hours prior vs regorafenib alone; for Relative difference in Cmax B vs. A (95% CI): esomeprazole concomitant vs regorafenib alone; for Cmax (geomean (CV)) / Tmax: plasma; for Cmax (geomean (CV)): CV in %; for Tmax: human, oral, Tmax (median (IQR))
In short: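 mCRC or GIST patients: regorafenib 120 or 160 mg daily, 14-day loading, 5 days alone or with esomeprazole 40 mg daily (concomitant or 3 h prior); sequence A-B-C or C-B-A. Plasma predose to 24 h on days 21, 49, 77; UPLC-MS/MS. Log Cmax: mixed model (treatment, sequence, phase fixed; subject random), geometric-mean ratio, Bonferroni 97.5% CI. Tmax: Wilcoxon signed rank.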

[2] = erlotinib combined with omeprazole; cited from earlier work
[3] = Toxicity; format: in vivo, human; settings: whole study period
In short: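 Incidence of toxicity tallied per phase in patients on regorafenib 120 or 160 mg daily, alone or with esomeprazole 40 mg daily; only toxicity new or worsened relative to baseline counted.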

[4] = after oral administration; cited from earlier work
[5] = cited from earlier work
[6] = mCRC, unselected group, third or fourth line; cited from earlier work
[7] = compared with other TKIs, despite solid dispersion formulation; cited from earlier work
[8] = phase A: regorafenib alone, 120 mg at steady state
[9] = phase A: regorafenib alone, 120 mg once daily at steady state
[10] = phase B: regorafenib + esomeprazole 40 mg concomitant
[11] = phase B: regorafenib + esomeprazole concomitant
[12] = phase C: regorafenib + esomeprazole 40 mg 3 hours prior
[13] = phase C: regorafenib + esomeprazole 3 hours prior

Relative difference in Cmax C vs. A (95% CI) [1]	Relative difference in Cmax B vs. A (95% CI) [1]	Tmax (median (IQR)) [1, 8]	Cmax (geomean (CV)) [1, 9]	Cmax (geomean (CV)) [1, 10]	Tmax (median (IQR)) [1, 11]	Cmax (geomean (CV)) [1, 12]	Tmax (median (IQR)) [1, 13]	Structure (SMILES)	other results
−9.3% (−38.1 to 32.9%)	−11.0% (−38.7 to 29.1%)	3.3 (2.0–6.0) hours	2.9 (72.0) μg/mL	2.6 (60.9) μg/mL	2.6 (2.1–3.5) hours	2.6 (44.2) μg/mL	3.5 (2.5–6.0) hours	CNC(=O)c1cc(Oc2ccc(NC(=O)Nc3ccc(Cl)c(C(F)(F)F)c3)c(F)c2)cc[n+]1[O-] [M‐2]	–
–	–	–	–	–	–	–	–	C#Cc1cccc(Nc2ncnc3cc(OCCOC)c(OCCOC)cc23)c1 [erlotinib]	Decrease in systemic exposure [2]: 46%
−9.1% (−43.2 to 45.5%)	−10.4% (−34.6 to 22.8%)	2.6 (1.5–4.0) hours	1.6 (118.8) μg/mL	1.4 (132.4) μg/mL	2.3 (1.5–8.0) hours	1.4 (107.6) μg/mL	3.5 (2.5–6.0) hours	NC(=O)c1cc(Oc2ccc(NC(=O)Nc3ccc(Cl)c(C(F)(F)F)c3)c(F)c2)cc[n+]1[O-] [M‐5]	–

Structure (SMILES)	Relative difference in Cmax C vs. A (95% CI) [1]	Relative difference in Cmax B vs. A (95% CI) [1]	Tmax (median (IQR)) [1, 8]	Cmax (geomean (CV)) [1, 9]	Cmax (geomean (CV)) [1, 10]	Tmax (median (IQR)) [1, 11]	Cmax (geomean (CV)) [1, 12]	Tmax (median (IQR)) [1, 13]	other results
CNC(=O)c1cc(Oc2ccc(NC(=O)Nc3ccc(Cl)c(C(F)(F)F)c3)c(F)c2)ccn1 [Regorafenib, 4‐[4‐({[4‐chloro‐3‐(trifluoromethyl)phenyl]carbamoyl}amino)‐3‐fluorophenoxy]‐N‐methylpyridine‐2‐carboxamide]	−12.1% (−32.0 to 13.8%)	−16.5% (−34.9 to 7.0%)	–	–	–	–	–	–	Pharmacokinetic interaction with esomeprazole ([1]; esomeprazole concomitant or 3 hours prior): did not reveal a significant pharmacokinetic interaction; Tmax ([1]; 120 mg, phase A: regorafenib alone, 120 mg at steady state): 2.5 h; Tmax [1, 11]: 2.5 h; Tmax [1, 13]: 3 h; Incidence of anorexia ≥ grade 3 [3]: 14%; Incidence of hand/foot skin reaction ≥ grade 3 [3]: 14%; Incidence of hypertension ≥ grade 3 [3]: 64%; Incidence of anorexia ([3]; all grades): 71%; Incidence of fatigue ([3]; all grades): 71%; Incidence of hand/foot skin reaction ([3]; all grades): 64%; Incidence of hypertension ([3]; all grades): 71%; Incidence of stomatitis ([3]; all grades): 57%; Incidence of hoarseness ([3]; all grades, 14 patients): 79%; Time of maximum concentration (Tmax) [4]: 3 to 4 h; Basic predicted pKa [5]: around 2; Median overall survival increase compared with placebo [6]: 1.4 months; Solubility [7]: low solubility
